In ChEMBL document CHEMBL1153856, “Synthesis and spectral characterization of a new class of N-(N-methylpiperazinoacetyl)-2,6-diarylpiperidin-4-ones: antimicrobial, analgesic and antipyretic studies” (2009):
In brackets after ≈: the same amount, converted by molar mass.

How the values were obtained:
Type in all cases: functional
[1] = test system: Salmonella enterica subsp. enterica serovar Typhi str. CT18; assay: Antimicrobial activity against Salmonella typhi after 24 hrs by twofold serial dilution method
Method in brief: (§1)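 Twofold serial broth dilution in nutrient broth at pH 7.4 ± 0.2. Compound stocks were 1 mg/mL in DMSO, diluted 1:5 into seeded broth, then six serial dilutions. Inocula came from 24 h nutrient-agar cultures, final 10⁵ cfu/mL. Incubation was 37 ± 1 °C for 24 h, with growth and solvent controls. MIC was read visually; ciprofloxacin was the standard.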

Aspergillus flavus = assay: Antimicrobial activity against Aspergillus flavus after 72 to 96 hrs by twofold serial dilution method
Method in brief: (§2)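 Twofold serial broth dilution in Sabouraud dextrose broth at pH 5.6. Spores came from 1–7-day Sabouraud agar slants, final inoculum 1.1–1.5 × 10² cfu/mL. Compound stocks were 1 mg/mL in DMSO, diluted 1:5 into seeded broth, then six serial dilutions. Incubation was 28 ± 1 °C for 72–96 h, with growth and solvent controls. MIC was read visually; amphotericin B was the standard.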

Mus musculus [2] = assay: Analgesic activity in albino mouse assessed as inhibition of acetic acid-induced writhing response at 30 mg/kg, po administered 1 hr prior to acetic acid challenge relative to control
Method in brief: (§3)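 Albino mice of both sexes, 20–25 g, n = 6 per group. Doses of 30, 60 or 90 mg/kg were given orally as suspensions in 1% sodium CMC. 1 h later, 1% acetic acid in normal saline (10 mL/kg) was injected ip. Complete extension of either hind limb counted as a writhe. Counting started 5 min after injection and ran 30 min. Results are % inhibition = [1 − T/C] × 100 versus vehicle controls, mean ± SEM.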

Escherichia coli = assay: Antimicrobial activity against Escherichia coli after 24 hrs by twofold serial dilution method; method in brief: as §1
Pseudomonas aeruginosa = assay: Antimicrobial activity against Pseudomonas aeruginosa after 24 hrs by twofold serial dilution method; method in brief: as §1
Klebsiella pneumoniae = assay: Antimicrobial activity against Klebsiella pneumoniae after 24 hrs by twofold serial dilution method; method in brief: as §1
Rattus norvegicus [3] = assay: Antipyretic activity against brewer's yeast-induced hyperthermia in Wistar rat assessed as change in rectal temperature at 60 mg/kg, po after 30 mins
Method in brief: (§4)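 Wistar rats of both sexes, 200–250 g, received brewer's yeast in normal saline sc. Rectal temperature was taken with a digital thermometer (precision 0.1 °C). At 18 h, rats whose temperature had risen 0.3–0.5 °C were selected. Test compounds (30 or 60 mg/kg) or indomethacin (5 mg/kg) were given orally in 1% CMC; controls received vehicle only. Temperature was measured at 30, 60, 90, 120 and 150 min, mean ± SEM.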

Rattus norvegicus [4] = assay: Antipyretic activity against brewer's yeast-induced hyperthermia in Wistar rat assessed as change in rectal temperature at 60 mg/kg, po after 150 mins; method in brief: as §4
Rattus norvegicus [5] = assay: Antipyretic activity against brewer's yeast-induced hyperthermia in Wistar rat assessed as change in rectal temperature at 30 mg/kg, po after 30 mins; method in brief: as §4
Candida albicans = assay: Antimicrobial activity against Candida albicans after 72 to 96 hrs by twofold serial dilution method; method in brief: as §2
Rattus norvegicus [6] = assay: Antipyretic activity against brewer's yeast-induced hyperthermia in Wistar rat assessed as change in rectal temperature at 60 mg/kg, po after 90 mins; method in brief: as §4
Rhizopus = assay: Antimicrobial activity against Rhizopus sp. after 72 to 96 hrs by twofold serial dilution method; method in brief: as §2
Rattus norvegicus [7] = assay: Antipyretic activity against brewer's yeast-induced hyperthermia in Wistar rat assessed as change in rectal temperature at 60 mg/kg, po after 120 mins; method in brief: as §4
Rattus norvegicus [8] = assay: Antipyretic activity against brewer's yeast-induced hyperthermia in Wistar rat assessed as change in rectal temperature at 60 mg/kg, po after 60 mins; method in brief: as §4
Mus musculus [9] = assay: Analgesic activity in albino mouse assessed as inhibition of acetic acid-induced writhing response at 60 mg/kg, po administered 1 hr prior to acetic acid challenge relative to control; method in brief: as §3
Aspergillus niger = assay: Antimicrobial activity against Aspergillus niger after 72 to 96 hrs by twofold serial dilution method; method in brief: as §2
Mus musculus [10] = assay: Analgesic activity in albino mouse assessed as inhibition of acetic acid-induced writhing response at 90 mg/kg, po administered 1 hr prior to acetic acid challenge relative to control; method in brief: as §3
Rattus norvegicus [11] = assay: Antipyretic activity against brewer's yeast-induced hyperthermia in Wistar rat assessed as change in rectal temperature at 30 mg/kg, po after 60 mins; method in brief: as §4
Rattus norvegicus [12] = assay: Antipyretic activity against brewer's yeast-induced hyperthermia in Wistar rat assessed as change in rectal temperature at 30 mg/kg, po after 90 mins; method in brief: as §4
Staphylococcus aureus = assay: Antimicrobial activity against Staphylococcus aureus after 24 hrs by twofold serial dilution method; method in brief: as §1
Rattus norvegicus [13] = assay: Antipyretic activity against brewer's yeast-induced hyperthermia in Wistar rat assessed as change in rectal temperature at 30 mg/kg, po after 150 mins; method in brief: as §4
Rattus norvegicus [14] = assay: Antipyretic activity against brewer's yeast-induced hyperthermia in Wistar rat assessed as change in rectal temperature at 30 mg/kg, po after 120 mins; method in brief: as §4

Compound	MIC [1] [µg/mL]	MIC (Aspergillus flavus) [µg/mL]	inhibition in vivo at 30 mg/kg (Mus musculus [2]) [%]	MIC (Escherichia coli) [µg/mL]	MIC (Pseudomonas aeruginosa) [µg/mL]	MIC (Klebsiella pneumoniae) [µg/mL]	Activity (Rattus norvegicus [3]) [°C]	Activity (Rattus norvegicus [4]) [°C]	Activity (Rattus norvegicus [5]) [°C]	MIC (Candida albicans) [µg/mL]	Activity (Rattus norvegicus [6]) [°C]	MIC (Rhizopus) [µg/mL]	Activity (Rattus norvegicus [7]) [°C]	Activity (Rattus norvegicus [8]) [°C]	inhibition in vivo at 60 mg/kg (Mus musculus [9]) [%]	MIC (Aspergillus niger) [µg/mL]	inhibition in vivo at 90 mg/kg (Mus musculus [10]) [%]	Activity (Rattus norvegicus [11]) [°C]	Activity (Rattus norvegicus [12]) [°C]	MIC (Staphylococcus aureus) [µg/mL]	further results
CC1C(=O)C(C)C(c2ccccc2)N(C(=O)CN2CCN(C)CC2)C1c1ccccc1 (configuration not stated)	25 (≈ 59.6 µM)	50 (≈ 119 µM)	17.4	100 (≈ 238 µM)	50 (≈ 119 µM)	12.5 (≈ 29.8 µM)	38.1	37.55	38.11	100 (≈ 238 µM)	37.9	50 (≈ 119 µM)	37.7	37.95	24.1	50 (≈ 119 µM)	13.9	38	38.95	50 (≈ 119 µM)	Activity (Rattus norvegicus [13]): 38.7 °C; Activity (Rattus norvegicus [14]): 38.85 °C
CC1C(=O)CC(c2ccc(Cl)cc2)N(C(=O)CN2CCN(C)CC2)C1c1ccc(Cl)cc1 (configuration not stated)	12.5 (≈ 26.3 µM)	50 (≈ 105 µM)	49.2	25 (≈ 52.7 µM)	6.25 (≈ 13.2 µM)	25 (≈ 52.7 µM)	37.95	37.5	37.05	6.25 (≈ 13.2 µM)	37.85	12.5 (≈ 26.3 µM)	37.65	37.92	70.4	25 (≈ 52.7 µM)	61.6	37.96	37.89	50 (≈ 105 µM)	Activity (Rattus norvegicus [13]): 37.65 °C; Activity (Rattus norvegicus [14]): 37.7 °C
CC1C(=O)C(C)C(c2ccc(Cl)cc2)N(C(=O)CN2CCN(C)CC2)C1c1ccc(Cl)cc1 (configuration not stated)	50 (≈ 102 µM)	25 (≈ 51.2 µM)	22.5	12.5 (≈ 25.6 µM)	12.5 (≈ 25.6 µM)	6.25 (≈ 12.8 µM)	37.92	37.3	37.95	12.5 (≈ 25.6 µM)	37.75	6.25 (≈ 12.8 µM)	37.55	37.85	36.5	25 (≈ 51.2 µM)	38.9	37.9	37.8	6.25 (≈ 12.8 µM)	Activity (Rattus norvegicus [13]): 37.4 °C; Activity (Rattus norvegicus [14]): 37.6 °C
COc1ccc(C2CC(=O)C(C)C(c3ccc(OC)cc3)N2C(=O)CN2CCN(C)CC2)cc1 (configuration not stated)	200 (≈ 430 µM)	50 (≈ 107 µM)	48.2	50 (≈ 107 µM)	50 (≈ 107 µM)	100 (≈ 215 µM)	37.85	37.01	37.9	25 (≈ 53.7 µM)	37.5	50 (≈ 107 µM)	37.3	37.7	70.3	100 (≈ 215 µM)	48	37.8	37.6	100 (≈ 215 µM)	Activity (Rattus norvegicus [13]): 37.2 °C; Activity (Rattus norvegicus [14]): 37.5 °C
Cc1ccc(C2C(C)C(=O)C(C)C(c3ccc(C)cc3)N2C(=O)CN2CCN(C)CC2)cc1 (configuration not stated)	25 (≈ 55.9 µM)	12.5 (≈ 27.9 µM)	42.6	100 (≈ 223 µM)	25 (≈ 55.9 µM)	12.5 (≈ 27.9 µM)	38.01	37.6	38.11	50 (≈ 112 µM)	37.9	25 (≈ 55.9 µM)	37.8	38.95	54.6	12.5 (≈ 27.9 µM)	33.1	38.02	37.95	50 (≈ 112 µM)	Activity (Rattus norvegicus [13]): 37.7 °C; Activity (Rattus norvegicus [14]): 37.9 °C
CCC1C(=O)CC(c2ccccc2)N(C(=O)CN2CCN(C)CC2)C1c1ccccc1 (configuration not stated)	100 (≈ 238 µM)	> 200	8	> 200	200 (≈ 477 µM)	50 (≈ 119 µM)	38.25	38.9	38.27	100 (≈ 238 µM)	38.1	> 200	38.95	38.2	4.5	200 (≈ 477 µM)	1.2	38.22	38.15	100 (≈ 238 µM)	Activity (Rattus norvegicus [13]): 38.98 °C; Activity (Rattus norvegicus [14]): 38.01 °C
C[C@@H]1[C@H](O)[C@@H](C)/C=C/C=C/C=C/C=C/C=C/C=C/C=C/[C@H](O[C@@H]2O[C@H](C)[C@@H](O)[C@H](N)[C@@H]2O)C[C@@H]2O[C@](O)(C[C@@H](O)C[C@@H](O)[C@H](O)CC[C@@H](O)C[C@@H](O)CC(=O)O[C@H]1C)C[C@H](O)[C@H]2C(=O)O [AMPHOTERICIN B]		50 (≈ 54.1 µM)								25 (≈ 27.1 µM)		25 (≈ 27.1 µM)				50 (≈ 54.1 µM)					
CC(=O)Oc1ccccc1C(=O)O [ASPIRIN]			44.8												57.9		38.6				
O=C(O)c1cn(C2CC2)c2cc(N3CCNCC3)c(F)cc2c1=O [CIPROFLOXACIN]	50 (≈ 151 µM)			25 (≈ 75.4 µM)		25 (≈ 75.4 µM)															
